Results as given in ChEMBL document CHEMBL4411305, “5-Aminothiophene-2,4-dicarboxamide analogues as hepatitis B virus capsid assembly effectors” (Eur J Med Chem, 2019).
Active and inactive are the calls of the source. No rule for the calls is given here.

What was measured:
Hepatitis B virus [1] = test: Antiviral activity against HBV infected in human HepAD38 cells assessed as reduction in total DNA production incubated for 2 days prior to compound washout followed by compound redosing and measured after 2 days by dot-blot analysis; format: functional, organism-based
Method in brief: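 HepAD38 cells seeded at 3 × 10^4/well in tetracycline medium; next day washed twice with PBS and given tet-free complete medium with 2-fold serial dilutions, 1% final DMSO, replaced with fresh compound medium after 2 days. After 2 more days cells lysed (NP-40), DNA alkali-denatured, dot-blotted, probed with DIG-labelled HBV probe; chemiluminescence densitometry, variable-slope fit; mean ± SD of ≥2 experiments.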

HepG2 = test: Cytotoxicity against human HepG2 cells assessed as reduction in cell viability incubated for 2 days prior to compound washout followed by compound redosing and measured after 2 days by XTT assay; format: cell-based; settings: hepg2, 48 h
Hepatitis B virus [2] = test: Binding affinity to HBV dimeric capsid protein C150 mutant expressed in Escherichia coli BL21 (DE3) at 20 uM by Sypro orange staining based RT-PCR analysis

SMILES	EC50 (Hepatitis B virus [1]) [µM]	CC50 (HepG2) [µM]	Activity (Hepatitis B virus [2])
Cc1cc(NC(=O)c2sc(N)c(C(N)=O)c2C)ccc1Cl	1.7	> 100	Active
Cc1c(C(=O)Nc2ccccc2)sc(NC(=O)N2CCOCC2)c1C(N)=O			inactive
Cc1nc(=O)c2c(C)c(C(=O)Nc3ccccc3)sc2[nH]1			inactive
Cc1c(C(=O)Nc2ccccc2)sc(N)c1C#N			inactive
Cc1ccc(NC(=O)c2sc(N)c(C(N)=O)c2C)cc1	> 10		inactive
COc1ccc(NC(=O)c2sc(N)c(C(N)=O)c2C)cc1	10		Active
Cc1c(C(=O)Nc2cc(F)c(F)c(Cl)c2)sc(N)c1C(N)=O		72	Active
Cc1c(C(=O)Nc2ccccc2)sc(NC(=O)Cc2ccc(F)c(F)c2)c1C(N)=O	10	> 100	Active
Cc1c(C(=O)Nc2ccc(Cl)c(C(F)(F)F)c2)sc(N)c1C(N)=O		72	Active
Cc1c(C(=O)Nc2ccccc2)sc2[nH]c(Cc3ccccc3)nc(=O)c12			inactive
Cc1c(C(=O)Nc2ccccc2)sc2[nH]c(-c3ccc(F)c(F)c3)nc(=O)c12			inactive
NC(=O)c1c(N)sc2c1CCCN2C(=O)c1ccccc1			inactive
Cc1c(C(=O)Nc2ccc(F)c(F)c2)sc(N)c1C#N	10	> 100	Active
Cc1c(C(=O)Nc2ccccc2)sc(NC(=O)c2nccs2)c1C(N)=O		> 100	Active
Cc1cc(NC(=O)c2sc(N)c(C#N)c2C)ccc1F		96	Active
Cc1c(C(=O)Nc2ccccc2)sc(N)c1C(=O)NC1CCCC1	> 10		inactive
Cc1c(C(=O)Nc2ccccc2)sc(N)c1C(=O)NC(C)C	> 10		inactive
Cc1ccc(C(=O)Nc2sc(C(=O)Nc3ccccc3)c(C)c2C(N)=O)s1		> 100	Active
CCOC(=O)c1c(N)sc(C(=O)Nc2ccccc2)c1C	> 10	76	Active
CCOC(=O)c1c(N)sc(C(=O)Nc2ccc(F)c(C)c2)c1C		> 100	Active
NC(=O)c1c(N)sc2c1CCCC2			inactive
Cc1c(C(=O)Nc2ccc(F)c(F)c2)sc(N)c1C(=O)Nc1ccccc1		26	Active
Cc1c(C(=O)Nc2ccc(C#N)cc2)sc(N)c1C(N)=O			inactive
NC(=O)c1c(N)sc2c1CCN(C(=O)c1ccccc1)C2			inactive
Cc1c(C(=O)Nc2ccccc2)sc2[nH]c(CS(=O)(=O)c3ccccc3)nc(=O)c12			inactive
Cc1c(C(=O)Nc2ccc(F)c(F)c2)sc(N)c1C(=O)Nc1ccc(F)c(F)c1		17	Active

SMILES	EC50 (Hepatitis B virus [1]) [µM]	CC50 (HepG2) [µM]	Activity (Hepatitis B virus [2])
Cc1c(C(=O)Nc2ccccc2)sc(NC(=O)c2csc([N+](=O)[O-])c2)c1C(N)=O		> 100	Active
O=C(N/C(C(=O)N1CCCCC1)=C(\Cl)c1ccccc1)c1ccccc1	4.8	61	Active
Cc1c(C(=O)Nc2ccc(F)c(F)c2)sc(N)c1C(=O)Nc1ccc(Cl)cc1	> 10		Active
Cc1c(C(=O)Nc2ccccc2)sc(NC(=O)c2cn[nH]c2)c1C(N)=O		> 100	Active
Cc1c(C(=O)Nc2ccc(C(F)(F)F)cc2)sc(N)c1C(N)=O			inactive
CC(C)Cc1sc(-c2nccs2)nc1C(=O)NCc1ccc(F)cc1	10	29	Active
Cc1c(C(=O)Nc2ccccc2)sc(N)c1C(=O)NC1CC1	> 10		inactive
Cc1cc(NC(=O)c2c(N)sc(C(=O)Nc3ccccc3)c2C)ccc1F		40	Active
CCOC(=O)C1=C(C)NC(c2ncccc2F)=NC1c1ccc(F)cc1Cl (configuration not stated)	0.41	> 100	Active
Cc1c(C(=O)Nc2ccccc2)sc(NC(=O)c2cc(Cl)cc(Cl)c2)c1C(N)=O		49.5	Active
Cc1c(C(=O)Nc2cc(F)c(F)c(Cl)c2)sc(N)c1C#N			inactive
Cc1ccc(CC(=O)Nc2sc(C(=O)Nc3ccccc3)c(C)c2C(N)=O)cc1F	> 10	> 100	Active
Cc1c(C(=O)Nc2ccc(F)c(F)c2)sc(N)c1C(=O)NC1CCCC1	> 10		Active
O=C(Nc1ccc(F)c(F)c1)c1cc(S(=O)(=O)NC2CCCC2)ccc1F	0.25	17	Active
Cc1c(C(=O)Nc2ccccc2)sc(N)c1C(=O)Nc1ccccc1		> 100	Active
Cc1c(C(=O)Nc2ccccc2)sc(-n2cnnn2)c1C(N)=O			inactive
Cc1c(C(=O)Nc2ccc(F)cc2)sc(N)c1C(N)=O		> 100	Active
Cc1c(C(=O)Nc2ccc(F)c(C(F)(F)F)c2)sc(N)c1C(N)=O		> 100	Active
Cc1c(C(=O)NCc2ccccc2)sc(N)c1C(N)=O	10		Active
Cc1c(C(=O)Nc2ccccc2)sc(NC(=O)c2ccc(S(C)(=O)=O)cc2)c1C(N)=O		> 100	Active
Cc1c(C(=O)Nc2ccccc2)sc(NC(=O)c2ccsc2)c1C(N)=O		> 100	Active
Cc1c(C(=O)Nc2ccccc2)sc(N)c1C(=O)NCc1ccc(C(F)(F)F)cc1	> 10		Active
Cc1cc(NC(=O)c2sc(N)c(C(=O)Nc3ccc(F)c(C)c3)c2C)ccc1F			inactive
Cc1c(C(=O)Nc2ccccc2)sc(N)c1C(=O)Nc1ccc(F)c(F)c1		40	Active
COc1ccc(CNC(=O)c2c(N)sc(C(=O)Nc3ccccc3)c2C)cc1	> 10		Active
